Compound activity from PubChem.
B2AR ag = beta2AR agonists driving receptor internalization, primary screen, cell-based, FAP fluorogen, flow cytometry; Am2.2-beta2AR cells; response, % (test concentration not listed); 340,000 compounds, 0.43% hits;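 active = response above a set limit, near 3 SD of response in nonfluorescent compounds, cut at about 42% in these data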
MC4R barr agon = MC4R agonists recruiting beta-arrestin, primary screen, cell-based, luminescence, agonist arm of biased-ligand search. Melanocortin receptor 4 (Homo sapiens), P32245. U2OS MC4R beta-arrestin complementation; percent of melanotan II response, DMSO zero. 360,000 compounds, 0.98% hits. activation, % at 8.9 µM;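 active = activation above a per-plate cutoff, the mean activation of sample wells on that plate plus 3 SD, cut at about 8% in these data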
Target sequence (P32245 whole entry, looked up): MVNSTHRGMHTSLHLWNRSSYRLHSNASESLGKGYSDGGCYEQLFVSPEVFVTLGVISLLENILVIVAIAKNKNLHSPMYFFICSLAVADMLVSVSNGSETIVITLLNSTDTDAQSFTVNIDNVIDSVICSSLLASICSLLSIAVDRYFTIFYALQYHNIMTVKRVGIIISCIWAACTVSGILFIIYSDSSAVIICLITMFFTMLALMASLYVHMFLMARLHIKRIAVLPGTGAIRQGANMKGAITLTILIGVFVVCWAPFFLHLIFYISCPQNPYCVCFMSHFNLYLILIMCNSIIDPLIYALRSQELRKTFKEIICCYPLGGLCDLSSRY
TAAR1 agonist = human TAAR1 agonists, primary screen, Fluo-8 calcium fluorescence, CHO RD-HGA16 cells; 360,000 compounds, 0.99% hits; vehicle wells 0%, saturating PEA agonist 100%; activation, % at 3 µM;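 active = activation above the mean activation of all test compounds in the run plus 3 SD, cut at about 38% in these data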
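System: CHO RD-HGA16 cells carrying human TAAR1 plus Gα16; Incubation: 17-24 h seeding, 75 min 37 °C dye, 30 min RT; Measured by: Fluo-8 fluorescence, 5 s baseline then 140 s kinetic read; Control set: DMSO and PEA EC100; Replication: single well for each compound.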
m5-HT2A agonist = mouse Htr2a agonists via beta-arrestin recruitment, primary screen, cell-based, luminescence; 5-hydroxytryptamine receptor 2A (Mus musculus), P35363; AID 624169, 2012; CHO-K1 mHTR2A beta-arrestin complementation; percent of 30 µM serotonin response; 360,000 compounds, 0.66% hits; activation, % at 7.6 µM;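 active = activation above a run cutoff, the mean activation of all tested compounds plus 3 SD, cut at about 14% in these data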;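 also: 0% = plate median of compound wells and 100% = 30 µM serotonin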
Target sequence (P35363 whole entry, looked up): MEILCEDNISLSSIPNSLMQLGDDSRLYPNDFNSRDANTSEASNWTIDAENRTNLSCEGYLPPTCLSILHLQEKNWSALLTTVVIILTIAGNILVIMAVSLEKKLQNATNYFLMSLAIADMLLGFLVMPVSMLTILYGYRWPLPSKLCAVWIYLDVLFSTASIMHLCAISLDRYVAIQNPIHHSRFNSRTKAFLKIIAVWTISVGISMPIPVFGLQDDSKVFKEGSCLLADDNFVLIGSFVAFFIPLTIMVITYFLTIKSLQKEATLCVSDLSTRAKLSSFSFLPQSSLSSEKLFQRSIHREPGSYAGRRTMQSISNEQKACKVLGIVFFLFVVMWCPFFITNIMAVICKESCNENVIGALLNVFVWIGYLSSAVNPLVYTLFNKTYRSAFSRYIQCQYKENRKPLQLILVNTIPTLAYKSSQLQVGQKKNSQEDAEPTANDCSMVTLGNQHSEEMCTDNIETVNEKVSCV
TAAR1 antag = human TAAR1 antagonists, primary screen, Fluo-8 calcium fluorescence, CHO RD-HGA16 cells; antagonist; inhibition, % at 3 µM; Trace amine-associated receptor 1 (Homo sapiens), Q96RJ0; 360,000 compounds, 1.5% hits;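 active = inhibition above a per-plate cutoff, the mean inhibition of test compounds on that plate plus 3 SD, cut at about 49% in these data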;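 also: 0% = DMSO plus EC80 beta-PEA response and 100% = DMSO alone without agonist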
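System: RD-HGA16 CHO cells with stable hTAAR1 and Gα16 | Probe or stimulus: EC80 β-phenethylamine stimulus | Dosing: 3 µM, single point | Times: Dye loading 75 min at 37 °C, then 30 min room temperature | Measured by: Fluo-8 calcium-sensitive fluorescence | Read-out basis: % inhibition of agonist calcium response | Replicates: n of 1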
MC4R antagonist = MC4R antagonists of cAMP signaling, primary screen, cell-based, TR-FRET, antagonist arm of biased-ligand search. 360,000 compounds, 0.48% hits. MC4R-expressing cells, MTII-stimulated cAMP, LANCE TR-FRET. inhibition, % at 6.5 µM. AID 540295, 2011;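 active = inhibition above its plate's cutoff, the mean of tested wells on that plate plus 3 SD, cut at about 29% in these data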;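 also: 0% = Melanotan II alone and 100% = Melanotan II plus saturating MCL0020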
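Assay system: U2OS cells stably expressing human melanocortin 4 receptor (MC4R) / Dosing: 6.5 µM / Timing: compound 30 min, challenge 1 h, detection 1 h / Measured by: Eu-cAMP/anti-cAMP TR-FRET, emission 671 nm / Replicates: singlicate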
OPRM1 ag = OPRM1 agonists via beta-arrestin recruitment, confirmation, counter-screen for mouse HTR2A agonist project, cell-based, luminescence, single concentration. U2OS OPRM1 beta-arrestin PathHunter; DMSO 0%, DAMGO 9.3 µM 100%. AID 624380, 2012. 2,300 compounds, 5.3% hits. shares compounds with m5-HT2A agonist. activation, % at 9.3 µM;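 active = mean activation above the mean of DMSO-only wells plus 3 SD, cut at about 0.5% in these data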
HTR2A ag conf = mouse HTR2A agonists, beta-arrestin recruitment, confirmation, cell-based, luminescence, CHO-K1 PathHunter, triplicate | DMSO 0%, 30 µM serotonin 100% | shares compounds with m5-HT2A agonist | activation, % at 7.6 µM | 2,300 compounds, 19% hits | AID 624381, 2012;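 active = mean activation across triplicates above the hit threshold derived in the original primary screen, cut at about 15% in these data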
An asterisk follows results filed as active; nt = no result shown. Sampled rows, rich in hits. Any-hit rate of the full collection: about 4.3%.

SMILES | B2AR ag | MC4R barr agon | TAAR1 agonist | m5-HT2A agonist | TAAR1 antag | MC4R antagonist | OPRM1 ag | HTR2A ag conf
CNC(=O)c1cc(C(=O)c2ccc(F)cc2C(F)(F)F)c[nH]1 | -1.9 | -1.3 | 4.8 | 1.7 | -14.6 | 9.0 | nt | nt
COc1cc2c(c(OC3OC(CO)C(O)C(O)C3O)c1)C(=O)CC(c1ccc(O)cc1)O2 (centres undefined) | nt | nt | 1.0 | nt | -0.3 | nt | nt | nt
CCS(=O)(=O)Nc1ccc(-c2nc3cccnc3s2)cc1 | 2.5 | 0.0 | 6.5 | 26.9* | -7.4 | 9.8 | -0.4 | -3.3
COc1ccccc1CNC(=O)C1CCC(CNS(=O)(=O)c2ccc(F)cc2)CC1 (centres undefined) | -14.6 | -1.8 | 10.1 | 20.9* | 5.0 | -1.7 | -0.6 | 1.9
CCN(CC(=O)Nc1ccc(NC(C)=O)cc1)C(=O)c1ccccc1SCC(=O)N1CCCC1 | -5.3 | -0.7 | 0.4 | 4.3 | -11.4 | 10.2 | nt | nt
Cn1cc(-c2ccc3c(c2)OCO3)c2ccccc21 | nt | nt | 2.2 | 8.3 | -14.3 | nt | nt | nt
O=C(CCS(=O)(=O)c1ccccc1Cl)NC1CCCCCC1 | -4.4 | 0.5 | -2.6 | 20.9* | 2.7 | -3.9 | -0.3 | -1.0
O=C(Nc1cccc(S(=O)(=O)N2CCCC2)c1)c1ccco1 | -12.9 | -0.7 | 25.7 | 6.6 | -23.2 | 12.3 | nt | nt
O=C(CSc1nc2c(cnn2-c2ccc(F)cc2)c(=O)[nH]1)N1CCCCC1 | 4.6 | 0.5 | 3.6 | 15.2* | 20.0 | 13.8 | -0.6 | -3.0
O=C(COC(=O)Cc1c(F)cccc1Cl)NC(=O)c1ccccc1 | 1.7 | -2.3 | 3.1 | -1.5 | -9.5 | 1.9 | nt | nt
NC(=O)c1cc(NC(=O)c2cc(Br)c(Br)s2)cc(C(N)=O)c1 | 2.6 | -2.5 | 2.9 | -4.1 | -24.9 | 15.5 | nt | nt
Cc1ccc(C(=O)N/C(=C/c2ccccc2)C(=O)NC(Cc2ccccc2)C(=O)O)cc1 (centres undefined) | -1.2 | -0.9 | 1.6 | 16.5* | 0.2 | 14.5 | -0.6 | 42.1*
COc1ccc(CNC(=S)N2CCN(Cc3ccccc3)CC2)cc1 | 33.9 | -2.7 | 1.2 | 18.6* | -10.5 | 0.4 | -0.5 | 8.8
CC(=O)NCc1ccc2[nH]c(C)cc2c1 | -2.0 | -0.9 | 0.4 | 17.0* | 0.2 | 3.3 | -0.7 | -0.1
CCCCN(C)C(=O)c1sc(=O)n(Cc2cc(Cl)ccc2OC)c1C | nt | -0.1 | 2.2 | 17.0* | -2.1 | 11.1 | -0.5 | -6.2
COC(=O)[C@]12CCCCC=C1N(CCc1ccc(OC)c(OC)c1)C(=O)[C@H](CC(=O)NCCCN1CCCC1=O)C2 | nt | nt | 4.1 | 2.1 | 0.9 | nt | nt | nt
Cc1cc(Cl)ccc1C(=O)C1CCCN(C(=O)c2cc(C(C)C)no2)C1 (centres undefined) | -7.1 | -1.3 | -1.8 | 46.1* | 2.9 | 6.1 | -0.5 | -4.8
CCCCOc1ccc(C(C)NC(=O)CCS(=O)(=O)Cc2ccc(Cl)cc2)cc1 (centres undefined) | -13.1 | 1.5 | 7.6 | 4.3 | -24.3 | 16.7 | nt | nt
CSc1ccc(CNC(=O)C2CCC(=O)N(CCc3cccc(F)c3)C2)cc1 (centres undefined) | -9.3 | -1.0 | 5.5 | 0.5 | 7.8 | 18.1 | nt | nt
Nc1nc(CN2CCN(c3ccccc3)CC2)nc(N2CCCc3ccccc32)n1 | 0.0 | 1.3 | 13.7 | 27.7* | -2.2 | 8.5 | -0.4 | 70.8*
CCC[C@H]1CN(c2ccc(Br)cc2)C(=O)[C@@H]1CC(=O)Nc1ccccc1 | nt | -2.0 | 1.3 | 3.6 | 1.8 | 14.6 | nt | nt
Cc1csc(=O)n1CC(=O)OCc1nnc(-c2ccccc2)o1 | 4.8 | -0.6 | 3.8 | 21.1* | -9.2 | 0.5 | -0.3 | -0.9
COC(=O)CCCC1=CC2=C(c3ccccc3)C(=O)C(C)(OC(=O)C3CCCC3)C(=O)C2=CN1CCc1ccccn1 (centres undefined) | 8.6 | -1.0 | 12.3 | 14.8* | -0.4 | 10.7 | -0.5 | -5.2
COc1ccc(-c2nc3n(c2C)CCC3)cc1 | -8.9 | -0.3 | 0.9 | 23.1* | -23.1 | 17.0 | -0.3 | 15.4*
CCCCN1CC(N2CCCC2)CS1(=O)=O (centres undefined) | nt | nt | 0.1 | nt | 4.9 | nt | nt | nt
SMILES | B2AR ag | MC4R barr agon | TAAR1 agonist | m5-HT2A agonist | TAAR1 antag | MC4R antagonist | OPRM1 ag | HTR2A ag conf
CCN(CC(=O)Nc1c(F)cccc1F)C(=O)c1ccc(N2CCCCC2)c([N+](=O)[O-])c1 | -5.1 | -2.7 | 2.3 | 15.1* | -4.2 | -3.5 | 0.7* | 8.0
CCC1(c2ccc(Cl)cc2)NC(=O)N(CC(=O)NC2CCCCCC2)C1=O (centres undefined) | -15.4 | -4.8 | 14.3 | 3.1 | -34.3 | 1.8 | nt | nt
O=C(CN(C(=O)c1csnn1)c1ccc2c(c1)OCCO2)NCc1ccccc1 | 5.8 | 3.4 | 0.6 | 15.0* | 11.0 | 5.7 | -0.6 | -4.3
CC(=O)c1cccc(CN2CCC(C(=O)Nc3ccc(-c4cccc(C)c4)cc3)CC2)c1 | -5.5 | 4.3 | 31.4 | -11.4 | 19.8 | -0.4 | nt | nt
CCOc1ccc(N2CC(C(=O)NCCc3c[nH]c4ccc(OC)cc34)CC2=O)cc1 (centres undefined) | 3.6 | -1.3 | -0.4 | 17.6* | 4.8 | 4.4 | -0.4 | 3.2
Cc1ccc2nc(NC(=O)CSCC(=O)Nc3cc(C)on3)sc2c1 | 2.9 | 2.2 | 4.9 | 18.8* | -23.1 | -7.4 | -0.6 | -0.9
O=C(NC1CCCC1)C1CCCN1S(=O)(=O)c1cccc2cccnc12 (centres undefined) | 1.5 | 0.7 | 1.3 | 22.2* | -0.6 | -2.3 | -0.5 | -1.5
O=C(O)c1ccc(/C=N/Nc2ccc(C(F)(F)F)cn2)cc1 | 0.5 | -1.1 | 5.8 | 17.8* | 28.4 | -4.5 | -0.6 | -2.4
O=C(Nc1cccc(C(=O)O)c1)/C(=C\c1ccccc1)NC(=O)c1ccccc1 | 3.6 | -4.2 | 8.5 | 17.7* | -0.6 | 7.2 | -0.8 | -3.3
Cc1cccc(NC(=S)NC(=O)CCc2ccccc2)c1 | 1.7 | 1.6 | 4.4 | -0.3 | -4.0 | 8.2 | nt | nt
Cc1ccccc1NC(=O)COC(=O)c1ccccc1SCC(=O)N1CCCC1 | -4.4 | -3.0 | 2.5 | 0.6 | 5.0 | 0.1 | nt | nt
O=C1COc2ccc(S(=O)(=O)CCC(=O)N3CCN(c4cccc(Cl)c4)CC3)cc2N1 | 15.6 | 0.8 | 6.1 | 5.3 | 10.4 | 1.1 | nt | nt
